Measurements: ChEMBL document CHEMBL1122182, “Structure-activity studies on the C-terminal amide of substance P” (1982)
Where a SMILES comes first, the peptide text is derived from it. [ ]: non-standard residue; d: D form. The star is where a group is joined. Nle = CCCC[C@H](N)C(=O)O; NEt2 = CCN(CC)*; X1 = CN(C)N*; NHNH2 = NN*

Key:
Format in all cases: functional
[1] = species on record: Cavia porcellus; experiment: In vitro relative affinity was measured in guinea pig ileum
In short: (§1)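 Contraction of isolated guinea pig ileum. Peptide solutions were prepared and used the same day, then discarded. Responses were expressed as pD2, intrinsic activity (αE) and relative affinity.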

[2] = system: Rattus norvegicus; experiment: In vivo relative blood pressure potency was measured in rat
[3] = species on record: Cavia porcellus; experiment: In vitro (pD2) the negative log of the dose which causes half-maximal contraction was measured in guinea pig ileum; in short: as §1
[4] = species on record: Cavia porcellus; experiment: In vitro intrinsic activity was measured in guinea pig ileum; in short: as §1

In the case of `CSCC[C@H](NC(=O)[C@H](CC(C)C)NC(=O)CNC(=O)[C@H](Cc1ccccc1)NC(=O)[C@H](Cc1ccccc1)NC(=O)[C@H](CCC(N)=O)NC(=O)[C@@H](N)CCC(N)=O)C(N)=O` (H-QQFFGLM-NH2), the RA [1] is reported as 100%, the RBP [2] is reported as 100% and the pD2 [3] is reported as 8.77. For the same compound, the Activity [4] was 1.

In the case of `CNC(=O)[C@H](CCSC)NC(=O)[C@H](CC(C)C)NC(=O)CNC(=O)[C@H](Cc1ccccc1)NC(=O)[C@H](Cc1ccccc1)NC(=O)[C@H](CCC(N)=O)NC(=O)[C@@H](N)CCC(N)=O` (H-QQFFGLM-NHMe), the RA [1] is reported as 1%, the RBP [2] is reported as 5% and the pD2 [3] is reported as 6.77. For the same compound, the Activity [4] was 0.85.

Work on `CSCC[C@H](NC(=O)[C@H](CC(C)C)NC(=O)CNC(=O)[C@H](Cc1ccccc1)NC(=O)[C@H](Cc1ccccc1)NC(=O)[C@H](CCC(N)=O)NC(=O)[C@@H](N)CCC(N)=O)C(=O)NN` (H-QQFFGLM-NHNH2) yielded an RA [1] of 1%, an RBP [2] of 0.4% and a pD2 [3] of 6.8. It also gave an Activity [4] of 1.

`CSCC[C@H](NC(=O)[C@H](CC(C)C)NC(=O)CNC(=O)[C@H](Cc1ccccc1)NC(=O)[C@H](Cc1ccccc1)NC(=O)[C@H](CCC(N)=O)NC(=O)[C@@H](N)CCC(N)=O)C(=O)N(C)C` (H-QQFFGLM-NMe2) was tested, and the RA [1] was <0.01% and the RBP [2] was 0.2%.

`COC(=O)[C@H](CCSC)NC(=O)[C@H](CC(C)C)NC(=O)CNC(=O)[C@H](Cc1ccccc1)NC(=O)[C@H](Cc1ccccc1)NC(=O)[C@H](CCC(N)=O)NC(=O)[C@@H](N)CCC(N)=O` (H-QQFFGLM-OMe) was tested, and the RA [1] was 3.37%, the RBP [2] was 1% and the pD2 [3] was 7.3. It also gave an Activity [4] of 1.

In the case of `CSCC[C@H](NC(=O)[C@H](CC(C)C)NC(=O)CNC(=O)[C@H](Cc1ccccc1)NC(=O)[C@H](Cc1ccccc1)NC(=O)[C@H](CCC(N)=O)NC(=O)[C@@H](N)CCC(N)=O)C(=O)NN(C)C` (H-QQFFGLM-X1), the RA [1] is reported as 0.53%, the RBP [2] is reported as <0.05% and the pD2 [3] is reported as 6.6.

For `CCCC[C@H](NC(=O)[C@H](CC(C)C)NC(=O)CNC(=O)[C@H](Cc1ccccc1)NC(=O)[C@H](Cc1ccccc1)NC(=O)[C@H](CCC(N)=O)NC(=O)[C@@H](N)CCC(N)=O)C(=O)N(CC)CC` (H-QQFFGL[Nle]-NEt2), the RA [1] was 1.3%, the RBP [2] was 0.2% and the pD2 [3] was 6.03. It also gave an Activity [4] of 1.

Compound `CCCC[C@H](NC(=O)[C@H](CC(C)C)NC(=O)CNC(=O)[C@H](Cc1ccccc1)NC(=O)[C@H](Cc1ccccc1)NC(=O)[C@H](CCC(N)=O)NC(=O)[C@@H](N)CCC(N)=O)C(N)=O` (H-QQFFGL[Nle]-NH2) has a pD2 [3] of 7.93 and an Activity [4] of 1.

`CCCC[C@H](NC(=O)[C@H](CC(C)C)NC(=O)CNC(=O)[C@H](Cc1ccccc1)NC(=O)[C@H](Cc1ccccc1)NC(=O)[C@H](CCC(N)=O)NC(=O)[C@@H](N)CCC(N)=O)C(=O)NN` (H-QQFFGL[Nle]-NHNH2) showed an RA [1] of 5%, an RBP [2] of 5.2% and a pD2 [3] of 6.63. It also gave an Activity [4] of 1.

`CCCC[C@H](NC(=O)[C@H](CC(C)C)NC(=O)CNC(=O)[C@H](Cc1ccccc1)NC(=O)[C@H](Cc1ccccc1)NC(=O)[C@H](CCC(N)=O)NC(=O)[C@@H](N)CCC(N)=O)C(=O)O` (H-QQFFGL[Nle]-OH) gave an RA [1] of 2.6%, an RBP [2] of 1.5% and a pD2 [3] of 6.34. The Activity [4] was 1.

`CCCC[C@H](NC(=O)[C@H](CC(C)C)NC(=O)CNC(=O)[C@H](Cc1ccccc1)NC(=O)[C@H](Cc1ccccc1)NC(=O)[C@H](CCC(N)=O)NC(=O)[C@@H](N)CCC(N)=O)C(=O)OC` (H-QQFFGL[Nle]-OMe) was tested, and the RA [1] was 3.5%, the RBP [2] was 1.5% and the pD2 [3] was 6.47. For the same compound, the Activity [4] was 1.
